Measurements from different studies.
Compare with care: the assays were run in different laboratories.

| Structure (SMILES) | organism | effect on | technique | strain | time | endpoint | value |
| --- | --- | --- | --- | --- | --- | --- | --- |
| Cc1ccc(Cn2cc(C(=O)N/N=C/c3ccc([N+](=O)[O-])o3)c(=O)c3cc(Cl)c(Cl)cc32)cc1 | Trypanosoma brucei | parasite growth | resazurin | – | 72 h | EC50 | 1.02 µM |
| Cl.O=C(O)CNC(=O)c1ccc(NC(=O)c2cc(Br)c(Br)[nH]2)c(N2CCNCC2)c1 | Enterococcus faecium | microbial growth | broth dilution | ATCC35667 | – | MIC | > 32 µg/mL |
| N=C(N)c1ccc(OCCCCCOc2ccc(C(=N)N)cc2)cc1 | Trypanosoma brucei | parasite growth | SYBR Green | – | – | EC50 | 0.016 µM |
| CC(C)(C)OC(=O)N[C@@H]1CCN(c2cc(C(=O)NCC(=O)O)ccc2NC(=O)c2cc(Br)c(Br)[nH]2)C1 | Enterococcus faecium | microbial growth | broth dilution | ATCC35667 | – | MIC | > 32 µg/mL |
| Cc1ccc(Cn2cc(C(=O)NN)c(=O)c3cc(Oc4ccccc4)ccc32)cc1 | Trypanosoma brucei | parasite growth | resazurin | – | 72 h | EC50 | 0.46 µM |
| Cl.N[C@H]1CCN(c2cc(C(=O)NCC(=O)O)ccc2NC(=O)c2cc(Br)c(Br)[nH]2)C1 | Enterococcus faecium | microbial growth | broth dilution | ATCC35667 | – | MIC | > 32 µg/mL |
| Cc1cc(C)c(C#N)c(NCC(O)c2ccc(F)cc2)n1 (stereo not shown) | Trypanosoma brucei | parasite growth | resazurin | RHODESIENSE | – | EC50 | 7.86 µM |
| COc1cc(NC(=O)c2ccc(C(F)(F)F)cc2C(F)(F)F)ccc1S(N)(=O)=O | Trypanosoma brucei | parasite growth | MTS | – | – | IC50 | > 100 µM |
| Cc1cc(C)c(C(N)=O)c(SCC(=O)c2ccc(Cl)cc2Cl)n1 | Trypanosoma brucei | parasite growth | resazurin | – | – | EC50 | > 64 µM |
| Cc1ccc(Cn2cc(C(=O)N/N=C/c3ccc([N+](=O)[O-])s3)c(=O)c3cc(Cl)c(Cl)cc32)cc1 | Trypanosoma brucei | parasite growth | resazurin | – | 72 h | EC50 | > 4 µM |
| Cc1cc(C)c(C#N)c(SCc2ccccc2)n1 | Trypanosoma brucei | parasite growth | resazurin | RHODESIENSE | – | EC50 | > 64 µM |
| Cc1ccc(Cn2cc(C(=O)N/N=C/c3ccc([N+](=O)[O-])o3)c(=O)c3cc([N+](=O)[O-])ccc32)cc1 | Trypanosoma brucei | parasite growth | resazurin | – | 72 h | EC50 | > 4 µM |
| Cc1cc(C)c(C#N)c(SCC(=O)c2ccc(Cl)cc2)n1 | Trypanosoma brucei | parasite growth | resazurin | RHODESIENSE | – | EC50 | 30.2 µM |
| Cc1[nH]c(C(=O)Nc2ccc(C(=O)NCC(=O)O)cc2N2CC[C@H](NC(=O)OC(C)(C)C)C2)c(Cl)c1Cl | Enterococcus faecium | microbial growth | broth dilution | ATCC35667 | – | MIC | > 32 µg/mL |
| Cc1cc(C)c(C#N)c(SCC(=O)c2ccc(F)cc2)n1 | Trypanosoma brucei | parasite growth | resazurin | – | – | EC50 | 42.6 µM |
| COc1ccc2c(c1)c(=O)c(C(=O)NN)cn2Cc1ccccc1 | Trypanosoma brucei | parasite growth | resazurin | – | 72 h | EC50 | > 4 µM |
